ATG4B inh = blocks human ATG4B protease cleavage of LC3 substrate; inhibition, % at 8.33 µM; ATG4B cleavage of LC3-PLA2, NBD-HPC fluorescence, 1 h; AID 504462; hit rate 0.51% among 340,000; in the data active means inhibition above about 40%
Target sequence (Q9Y4P1 whole entry, looked up): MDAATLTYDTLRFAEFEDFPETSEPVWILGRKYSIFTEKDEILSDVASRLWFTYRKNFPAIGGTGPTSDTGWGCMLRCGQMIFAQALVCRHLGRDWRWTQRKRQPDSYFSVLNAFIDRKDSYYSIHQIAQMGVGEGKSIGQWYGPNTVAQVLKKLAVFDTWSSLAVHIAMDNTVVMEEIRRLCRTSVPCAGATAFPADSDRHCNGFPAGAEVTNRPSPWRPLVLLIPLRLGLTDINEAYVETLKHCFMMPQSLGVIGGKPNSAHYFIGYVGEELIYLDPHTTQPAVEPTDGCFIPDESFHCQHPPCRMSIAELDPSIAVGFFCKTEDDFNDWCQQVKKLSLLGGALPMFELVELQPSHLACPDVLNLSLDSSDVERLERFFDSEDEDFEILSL
SMARCA2 act = increases SMARCA2 function in MMTV reporter cells. activation, % at 9.1 µM. hit rate 1% among 370,000. MG213 cells, MMTV-luciferase reporter, dexamethasone, overnight; in the data active means activation above about 7.8%;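 further: 0% = vehicle wells and 100% = reference activator wells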
MPTP inh = blocks calcium-induced mitochondrial swelling. inhibition, % at 10 µM. hit rate 1.4% among 360,000. AID 602449. isolated mouse mitochondria, Ca2+ swelling absorbance, 30 min;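 active means inhibition of 50% or more, scaled per plate between neutral and stimulator controls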;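 further: 0% = DMSO wells given calcium and 100% = 1 mM EGTA wells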
MC4R barr agon = human MC4R agonism via beta-arrestin | U2OS MC4R beta-arrestin complementation, luminescence; percent of melanotan II response, DMSO zero | activation, % at 8.9 µM | hit rate 0.98% among 360,000;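 active means activation above a per-plate cutoff, the mean activation of sample wells on that plate plus 3 SD, cut at about 8% in these data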
Target sequence (P32245 whole entry, looked up): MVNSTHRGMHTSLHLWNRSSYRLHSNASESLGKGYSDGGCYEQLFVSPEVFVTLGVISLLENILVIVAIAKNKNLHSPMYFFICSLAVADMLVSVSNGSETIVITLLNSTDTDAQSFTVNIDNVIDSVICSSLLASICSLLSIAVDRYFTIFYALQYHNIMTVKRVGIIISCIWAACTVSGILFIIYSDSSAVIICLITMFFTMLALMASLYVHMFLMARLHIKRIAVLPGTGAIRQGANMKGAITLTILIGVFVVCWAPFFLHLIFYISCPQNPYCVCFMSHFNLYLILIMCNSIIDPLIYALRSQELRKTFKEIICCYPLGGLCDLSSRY
MC4R antag cAMP = human MC4R antagonism in cAMP assay; P32245; MC4R-expressing cells, MTII-stimulated cAMP, LANCE TR-FRET; inhibition, % at 6.5 µM; hit rate 0.48% among 360,000; AID 540295;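 active means inhibition above its plate's cutoff, the mean of tested wells on that plate plus 3 SD, cut at about 29% in these data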;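 further: 0% = Melanotan II alone and 100% = Melanotan II plus saturating MCL0020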
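Test system: U2OS cells stably expressing human melanocortin 4 receptor (MC4R); also added: Melanotan II challenge; compound: 6.5 µM single dose; timing: 30-min compound preincubation, 1-h Melanotan II challenge, 1-h detection, room temperature; signal: Eu-cAMP/anti-cAMP TR-FRET, emission 671 nm; repeats: one well per compound, no replicates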
ATG4B confirm = ATG4B (human) inhibition, single-dose confirmed; shares compounds with ATG4B inh; inhibition, % at 8.33 µM; hit rate 92% among 320; ATG4B protease fluorescent substrate cleavage assay; in the data active means inhibition above about 39%
PLA2 counter = inhibits human PLA2, flagging false ATG4B inhibitors; inhibition, % at 8.33 µM; shares compounds with ATG4B inh; purified PLA2, NBD-C6-HPC fluorescence, 45 min; hit rate 66% among 1,600; in the data active means inhibition above about 50%
MC4R barr conf = human MC4R beta-arrestin agonism confirmation | shares compounds with MC4R barr agon | activation, % at 8.9 µM | U2OS MC4R beta-arrestin recruitment, luminescence; scaled DMSO 0%, Melanotan II 100% | hit rate 31% among 2,400 | AID 602192;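 active means mean activation across replicates above the hit cutoff set in the earlier primary screen, cut at about 8% in these data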
MOR-DOR barr ag = OPRM1-OPRD1 heterodimer agonism counter-screen; U2OS PathHunter beta-arrestin, beta-gal luminescence; percent of deltorphin B response, DMSO zero; activation, % at 9.2 µM; shares compounds with MC4R barr agon; hit rate 5.8% among 2,400;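 active means mean activation across replicates exceeds the hit threshold derived in the earlier primary screen, cut at about 18% in these data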;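 further: 100% = deltorphin B at 0.9 µM final and 0% = DMSO alone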
Rh123 counter = membrane potential counter-screen of mitochondrial pore inhibitors | isolated mitochondria, Rhodamine 123 fluorescence | shares compounds with MPTP inh | hit rate 78% among 5,000 | inhibition, % at 10 µM | AID 624504; in the data active means inhibition above about 22%;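 further: 0% = DMSO vehicle and 100% = positive control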
* = called active by the depositor; . = not tested or not shown. A selection: hits, their analogues and other compounds. The true share with any hit is near 4.1%.

SMILES | ATG4B inh | SMARCA2 act | MPTP inh | MC4R barr agon | MC4R antag cAMP | PLA2 counter | Rh123 counter | others
c1ccc(COc2cccc(-c3cc4nc(NCCOc5ccccc5)ccn4n3)c2)cc1 | . | -3.6 | 3.7 | -0.9 | 12.2 | . | .
COc1ccc(OC)c(CN(CCN2CCOCC2)C(=O)Nc2cccc(Cl)c2)c1 | -9.8 | -2.8 | 0.0 | 0.4 | 0.3 | . | .
CCCC(=O)Nc1cc(S(=O)(=O)N(CC)CC)ccc1Cl | -5.3 | -4.1 | 0.3 | -1.1 | 2.9 | . | .
CCOC(=O)C1=CCN(S(=O)(=O)c2ccc([N+](=O)[O-])cc2)C1c1ccc(C)cc1 (stereo not given) | . | 0.2 | . | . | . | . | .
O=C(NCCc1c[nH]c2ccccc12)OCc1cn(Cc2cccc(C(F)(F)F)c2)nn1 | . | -1.5 | . | . | . | . | .
Cc1ccc(NC(=S)NNC(=O)c2cccc([N+](=O)[O-])c2)cc1Cl | 76.9* | 0.3 | 78.9* | -3.5 | -1.6 | 77.8* | 64.5*
CCOC(=O)CN(C(=O)Cn1nnc(-c2ccc(OC)cc2)n1)C(C(=O)NC1CCCC1)c1ccc(F)cc1 (stereo not given) | -33.5 | -3.1 | 0.0 | -1.4 | 4.8 | . | .
CCCCCCCCCCCCCCCCn1cc[n+](C)c1 | 48.5* | -8.9 | 57.8* | 15.1* | 16.1 | 37.8 | 99.2* | ATG4B confirm=49.9*;MC4R barr conf=30.1*;MOR-DOR barr ag=8.5
CCN(Cc1ccccc1)S(=O)(=O)c1ccc(C(=O)N(CCCN(C)C)c2nc3c(C)c(C)ccc3s2)cc1 | 40.4* | -3.8 | 81.9* | 2.8 | 20.5 | 50.4* | -15.4
Cc1nc2c(C(=O)NCCC(C)C)c[nH]n2c(=O)c1Cc1ccccc1F | 51.1* | -3.8 | 78.4* | 4.5 | 15.6 | 62.8* | 58.8*
Cc1cccc(C)c1-n1cccc1/C=C1/C(=N)N2C(=NC1=O)SN=C2S(C)(=O)=O | 88.7* | -3.4 | 67.2* | 8.1 | 7.3 | 89.9* | 75.2*
O=c1cc(-c2ccccc2Cl)oc2c(NS(=O)(=O)c3cc(Cl)cc(Cl)c3O)ccc(O)c12 | 101.0* | . | 70.3* | -1.8 | 5.7 | 102.8* | 5.6
O=C(NC[C@@H]1CC[C@@H](Cc2ccc(-c3ccccc3)cc2)O1)Nc1ccc(Br)cc1 | 41.8* | -3.7 | 59.8* | 5.1 | 16.3 | 85.9* | 95.7*
CCc1cc2c(nc1CC)CCCN2S(=O)(=O)c1ccc(C(F)(F)F)cc1 | . | -4.2 | . | . | . | . | .
O=C(Nc1ccc(Cl)cc1)NC1CCCCC1 | 1.4 | 2.1 | 16.8 | 3.5 | 9.3 | . | .
Fc1ccc(NC(=S)Nc2ccccc2OC(F)F)cc1Cl | 47.9* | 3.0 | 99.7* | -1.6 | -1.3 | 59.1* | 75.8*
CC(=O)c1c(NC(=O)c2ccccc2)[nH]c(-c2ccccc2)nc1=S | 2.0 | -4.0 | -2.3 | -1.6 | 11.3 | . | .
Cc1ccc(O)c(N=Cc2cc(Cc3ccccc3)cc([N+](=O)[O-])c2O)c1 | 79.3* | 1.7 | 64.4* | 2.1 | 5.0 | 75.6* | 55.4*
Cc1ccc(NC(=S)Nc2ccc(Cl)c(Cl)c2)c(OC(F)F)c1 | 53.5* | 1.3 | 100.3* | 7.2 | 10.8 | 61.4* | 90.5*
S=C(Nc1cccc(Cl)c1)Nc1ccccc1Oc1ccccc1 | 85.6* | -5.5 | 91.3* | 6.2 | 9.5 | 87.8* | 110.4*
O=[N+]([O-])c1ccc(N/N=C/c2sc(N3CCOCC3)nc2-c2ccccc2)c(S(=O)(=O)Nc2ccccc2Cl)c1 | 62.0* | -0.6 | 91.1* | -0.7 | 7.4 | 25.6 | 65.1*
S=C(NCc1ccc(Cl)cc1Cl)NC1CCCCC1 | 44.1* | -5.7 | 105.6* | 5.2 | 1.6 | 55.2* | 84.7*
CCCCNC(=O)c1sc(=S)n2c1[nH]c(=O)c1ccccc12 | 45.4* | -1.8 | 96.3* | 1.0 | 7.7 | 17.8 | 79.6*
Fc1ccc2[nH]c3c(NCc4ccccc4)ncnc3c2c1 | 49.7* | -5.8 | 83.9* | -3.0 | 19.6 | 65.3* | 75.4*
CCCCn1c(NC(=O)c2ccccc2)c(C#N)c2nc3ccccc3nc21 | 54.9* | -3.2 | 86.6* | -2.4 | 14.8 | 60.3* | 79.5*
SMILES | ATG4B inh | SMARCA2 act | MPTP inh | MC4R barr agon | MC4R antag cAMP | PLA2 counter | Rh123 counter | others
Cc1ccc(C)c(OCCC(=O)OCC(=O)NC2CC2)c1 | -10.4 | -5.3 | -0.4 | -2.8 | 6.5 | . | .
N#Cc1cccc(NC(=O)OCCN2C(=O)CCC23CCC(c2ccc(Cl)cc2)CC3)c1 (stereo not given) | . | -5.2 | . | . | . | . | .
O=C(Nc1nc(-c2ccccc2)cs1)c1ccccc1NS(=O)(=O)c1ccc(F)cc1 | 53.6* | -7.9 | 93.1* | 0.9 | 19.9 | 62.4* | 34.7*
CCC(CO)Nc1cccc2c1S(=O)(=O)N(Cc1cn(Cc3ccc(F)cc3)nn1)Cc1ccccc1O2 (stereo not given) | . | -2.2 | . | . | . | . | .
O=C(Nc1ccc(F)c(Cl)c1)N1CCCC1 | 1.3 | 2.4 | 2.1 | -0.8 | 3.1 | . | .
CC(C)COc1ccc(CNC(=S)NCc2ccccc2)cc1 | 64.3* | -1.7 | 53.3* | 0.9 | -1.3 | 76.2* | 81.5*
O=C(NCc1ccc(C(=O)N2CCCC2)cc1)c1cccc(Br)c1 | . | -1.2 | . | . | . | . | .
O=C1NC[C@H](CCCCN2CCN(Cc3ccccc3)C(=O)C2=O)N(Cc2ccccc2)C1=O | . | 0.6 | -0.3 | . | . | . | .
S=C(Nc1ccccc1Oc1ccccc1)Nc1cccc(Cl)c1Cl | 88.4* | 0.2 | 77.8* | -1.1 | 2.6 | 94.7* | 68.8*
C=CCN1C(=O)[C@@H](CC(=O)NCc2ccc(C)o2)[C@]2(C(=O)OCC)CCCCC/C=C/12 | . | 2.8 | . | . | . | . | .
CNC(=O)c1cc2cc(Cc3ccccc3Cl)ccc2oc1=O | 0.4 | -2.3 | -0.2 | 0.7 | 5.9 | . | .
COc1ccc(C2NC(=S)N(Cc3ccc(Cl)cc3)C(C)=C2C(C)=O)cc1 (stereo not given) | . | -5.2 | . | . | . | . | .

High-throughput results: PubChem BioAssay, several laboratories
